Test results taken from ChEMBL document CHEMBL4715820, “Aglycone Ebselen and β-d-Xyloside Primed Glycosaminoglycans Co-contribute to Ebselen β-d-Xyloside-Induced Cytotoxicity” (J Med Chem, 2018).
pIC50: −log10 of the molar value. Active and inactive are the calls of the source. The rule behind the calls is not given here.

What was measured:
HCT-116 [1] = experiment: Induction of apoptosis in human HCT-116 cells assessed as increase in early apoptosis level at 40 uM incubated for 24 hrs by annexin-V/propidium iodide staining based flow cytometry relative to control; type: functional, cell-based
Method in brief: (§1)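 HCT116 cells were seeded at 6 × 10^4 cells/well and treated 24 h later in medium containing 0.1% DMSO, with DMSO alone as the control. Floating and trypsinized adherent cells were pooled and washed in binding buffer. They were stained with Annexin V/PI for 15 min at room temperature and read by flow cytometry. Early apoptotic cells were FITC+/PI−; late apoptotic cells were FITC+/PI+.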

A549 = experiment: Cytotoxicity in human A549 cells assessed as reduction in cell viability incubated for 48 hrs by resazurin dye based assay; type: functional; conditions: for pIC50: A549, 48 h
Method in brief: (§2)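 Cells seeded at 2000/well, 24 h later exposed to serial dilutions (0.1% DMSO vehicle) in complete medium for 48 h; resazurin (2 mg/mL stock) then added for 16 h; fluorescence at 544 nm excitation/595 nm emission, proportional to living cells. Triplicate wells, repeated twice; IC50 from concentration-response.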

HCT-116 [2] = experiment: Induction of apoptosis in human HCT-116 cells assessed as increase in late apoptosis level at 40 uM incubated for 48 hrs by annexin-V/propidium iodide staining based flow cytometry relative to control
HCT-116 [3] = experiment: Induction of cell cycle arrest in human HCT-116 cells assessed as increase in G2/M cell population level at 20 uM incubated for 24 hrs by propidium iodide /RNase staining based flow cytometry relative to control; type: functional
Method in brief: (§3)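 HCT116 cells (6 × 10^4/well, six-well plates) treated after 24 h for 24 h (12.5 or 15 μM for one conjugate, 20 μM for others; 0.1% DMSO vehicle); floating and trypsinized cells fixed in 70% ethanol at 4 °C overnight, stained with PI/RNase 15 min at room temperature, DNA content by flow cytometry; phase distribution versus control.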

HT-29 = experiment: Cytotoxicity in human HT-29 cells assessed as reduction in cell viability incubated for 48 hrs by resazurin dye based assay; type: functional; conditions: for pIC50: HT-29, 48 h; method in brief: as §2
HCT-116 [4] = experiment: Cytotoxicity in human HCT-116 cells assessed as reduction in cell viability incubated for 48 hrs by resazurin dye based assay; type: functional; conditions: for pIC50: HCT-116, 48 h; method in brief: as §2
NCI-H1299 = experiment: Cytotoxicity in human NCI-H1299 cells assessed as reduction in cell viability incubated for 48 hrs by resazurin dye based assay; type: functional; conditions: for pIC50: NCI-H1299, 48 h; method in brief: as §2
CHO [5] = experiment: Induction of GAG biosynthesis in CHO pgsA-745 cells assessed as increase in GalN level in culture media at 10 uM incubated for 48 hrs by immunostaining based confocal microscopic analysis relative to control; type: functional, cell-based; conditions: Cricetulus griseus
HCT-116 [6] = experiment: Induction of apoptosis in human HCT-116 cells assessed as late apoptosis level at 12.5 uM […] by annexin-V/propidium iodide staining based flow cytometry relative to control; type: functional
[7] = Induction of GAG priming in CHO pgsA-745 cells assessed as increase in delta-UA-GalNAc4S level in from the cell culture media at 10 uM incubated for 24 hrs by LC-MS analysis relative to control; type: functional; conditions: Cricetulus griseus, time 48 hrs, in the assay text read “48 hrs” for “24 hrs”
Method in brief: (§4)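 Disaccharide LC-MS: CHO pgsA-745 cells treated at 10 μM in 0.1% DMSO, GAGs purified from cells or medium, digested with 1 mU chondroitinase ABC (5 mM NH4Ac pH 7.0, 37 °C, 24 h); treated samples PMP-labelled, DMSO controls D5-PMP-labelled, mixed at equal cellular protein (1 mg), co-injected on C18 capillary LC, negative-ion MS; paired ion intensities compared.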

HCT-116 [8] = experiment: Induction of apoptosis in human HCT-116 cells assessed as early apoptosis level at 12.5 uM […] by annexin-V/propidium iodide staining based flow cytometry relative to control; type: functional
CHO [9] = experiment: Induction of GAG priming in CHO pgsA-745 cells assessed as increase in FGF7/GAGs/FGFR2B ternary complex formation at 10 uM incubated for 24 hrs by confocal microscopy; type: functional, cell-based; conditions: Cricetulus griseus
Method in brief: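 Ternary complex assay: CHO pgsA-745 cells on coverslips treated 10 μM with 0.1% DMSO for 24 h at 37 °C, fixed in 4% formaldehyde 15 min, then incubated sequentially with FGFR2B-Fc, FGF7 and Protein A-Alexa Fluor 647; bound receptor imaged by confocal microscopy at 665 nm […].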

HCT-116 [10] = experiment: Induction of cell cycle arrest in human HCT-116 cells assessed as increase in G2/M cell population level at 12.5 uM incubated for 24 hrs by propidium iodide /RNase staining based flow cytometry relative to control; type: functional; method in brief: as §3
HCT-116 [11] = experiment: Induction of cell cycle arrest in human HCT-116 cells assessed as G2/M cell population level at 12.5 uM incubated for 24 hrs by propidium iodide /RNase staining based flow cytometry; type: functional; method in brief: as §3
HCT-116 [12] = experiment: Induction of cell cycle arrest in human HCT-116 cells assessed as G2/M cell population level at 15 uM incubated for 24 hrs by propidium iodide /RNase staining based flow cytometry; type: functional; method in brief: as §3
[13] = Induction of GAG priming in CHO pgsA-745 cells assessed as increase in non-sulfated delta-UA-GalNAc level in from the cell culture media at 10 uM incubated for 48 hrs by LC-MS analysis relative to control; conditions: Cricetulus griseus
HCT-116 [14] = experiment: Induction of apoptosis in human HCT-116 cells assessed as increase in late apoptosis level at 7.5 uM […] by annexin-V/propidium iodide staining based flow cytometry relative to control; type: functional, cell-based
[15] = Induction of GAG priming in CHO pgsA-745 cells assessed as increase in delta-UA-GalNAc6S level in from the cell culture media at 10 uM incubated for 24 hrs by LC-MS analysis relative to control; type: functional; conditions: Cricetulus griseus, time 48 hrs, in the assay text read “incubated for 48 hrs” for “incubated for 24 hrs”; method in brief: as §4
CHO [16] = experiment: Induction of GAG biosynthesis in CHO pgsA-745 cells assessed as increase in GlcN level in culture media at 10 uM incubated for 48 hrs by immunostaining based confocal microscopic analysis relative to control; type: functional, cell-based; conditions: Cricetulus griseus
[17] = Induction of GAG priming in CHO pgsA-745 cells assessed as change in UA-GalNAc relative intensity level at 10 uM incubated for 24 hrs by LC-MS analysis (reference value: 44.74); type: functional, Cricetulus griseus; method in brief: as §4
[18] = (§5) Induction of GAG biosynthesis in CHO pgsA-745 cells assessed as increase in GlcN level at 10 uM incubated for 48 hrs by immunostaining based confocal microscopic analysis relative to control; type: functional, Cricetulus griseus
CHO [19] = experiment: Induction of GAG priming in CHO pgsA-745 cells assessed as increase in specific CS staining […] at 10 uM incubated for 24 hrs by immunostaining based flow cytometry; type: functional, cell-based; conditions: Cricetulus griseus
Method in brief: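 CHO pgsA-745 cells treated 10 μM with 0.1% DMSO 24 h at 37 °C, trypsinized, fixed in 4% formaldehyde, digested with 1 mU chondroitinase ABC 20 min at 37 °C, stained overnight at 4 °C with mAb 2B6 then Alexa Fluor 488 anti-mouse secondary; fluorescence intensity read by flow cytometry.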

[20] = Induction of GAG priming in CHO pgsA-745 cells assessed as change in UA-GalNAc4S relative intensity level at 10 uM incubated for 24 hrs by LC-MS analysis (reference value: 2.9); type: functional; conditions: Cricetulus griseus, time 48 hrs, in the assay text read “incubated for 48 hrs” for “incubated for 24 hrs”; method in brief: as §4
[21] = (§6) Induction of GAG biosynthesis in CHO pgsA-745 cells assessed as increase in GalN level at 10 uM incubated for 48 hrs by immunostaining based confocal microscopic analysis relative to control; type: functional, Cricetulus griseus
[22] = Induction of GAG priming in CHO pgsA-745 cells assessed as change in UA-GalNAc6S relative intensity level at 10 uM incubated for 24 hrs by LC-MS analysis (reference value: 29.19); type: functional; conditions: Cricetulus griseus, time 48 hrs, in the assay text read “incubated for 48 hrs” for “incubated for 24 hrs”; method in brief: as §4
HCT-116 [23] = experiment: Induction of apoptosis in human HCT-116 cells assessed as increase in early apoptosis level at 7.5 uM […] by annexin-V/propidium iodide staining based flow cytometry relative to control; type: functional
[24] = Induction of GAG priming in CHO pgsA-745 cells assessed as change in UA-GalNAc4S relative intensity level at 10 uM incubated for 24 hrs by LC-MS analysis (reference value: 1.01); type: functional; conditions: Cricetulus griseus, time 48 hrs, in the assay text read “incubated for 48 hrs” for “incubated for 24 hrs”; method in brief: as §4
[25] = Induction of GAG priming in CHO pgsA-745 cells assessed as change in UA-GalNAc relative intensity level at 10 uM incubated for 24 hrs by LC-MS analysis (reference value: 8.99); type: functional, Cricetulus griseus; method in brief: as §4
[26] = Induction of GAG priming in CHO pgsA-745 cells assessed as increase in non-sulfated delta-UA-GalNAc level in from the cell culture media at 10 uM incubated for 24 hrs by LC-MS analysis relative to control; type: functional; conditions: Cricetulus griseus, time 48 hrs, in the assay text read “incubated for 48 hrs” for “incubated for 24 hrs”; method in brief: as §4
CHO [27] = experiment: as §5; type: functional; conditions: Cricetulus griseus
[28] = Induction of GAG priming in CHO pgsA-745 cells assessed as change in UA-GalNAc6S relative intensity level at 10 uM incubated for 24 hrs by LC-MS analysis (reference value: 9.52); type: functional; conditions: Cricetulus griseus, time 48 hrs, in the assay text read “incubated for 48 hrs” for “incubated for 24 hrs”; method in brief: as §4
CHO [29] = experiment: as §6; type: functional; conditions: Cricetulus griseus
HCT-116 [30] = experiment: Induction of cell cycle arrest at S phase in human HCT-116 cells at 40 uM incubated for 24 hrs by propidium iodide /RNase staining based flow cytometry; type: functional
Method in brief: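 HCT116 cells (6 × 10^4/well) were seeded, then exposed 24 h later in complete medium, with 0.1% DMSO as the control. After 24 h, medium cells and trypsinized adherent cells were combined. Pellets were fixed in 70% ethanol at 4 °C overnight and stained with PI/RNase buffer for 15 min at room temperature. Phase distribution (G0/G1, S, G2/M) was measured by flow cytometry.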

HCT-116 [31] = experiment: Induction of apoptosis in human HCT-116 cells assessed as increase in late apoptosis level at 40 uM incubated for 24 hrs by annexin-V/propidium iodide staining based flow cytometry relative to control; type: functional, cell-based; method in brief: as §1

Row | Compound | Activity (HCT-116 [1]) | pIC50 (A549) | Activity (HCT-116 [2]) | Activity (HCT-116 [3]) | pIC50 (HT-29) | pIC50 (HCT-116 [4]) | pIC50 (NCI-H1299) | Activity (CHO [5]) | fold change (FC) [7] | Activity (CHO [9]) | fold change (FC) [15] | Activity (CHO [16]) | further results
1 | CC(=O)OC[C@H]1O[C@@H](O[C@H]2[C@H](OC(C)=O)[C@@H](OC(C)=O)[C@H](n3[se]c4ccccc4c3=O)O[C@@H]2COC(C)=O)[C@H](OC(C)=O)[C@@H](OC(C)=O)[C@H]1OC(C)=O | Active | 4.44 | Active | Active | 4.49 | 4.62 | 4.47 |  |  |  |  |  | 
2 | CC(=O)O[C@@H]1[C@@H](OC(C)=O)[C@H](OC(C)=O)CO[C@H]1n1[se]c2ccccc2c1=O |  | 5.15 |  |  | 5.14 | 5.19 | 5.15 | inactive | 34.5 | Active | 3.4 | inactive | Activity (HCT-116 [6]): 13.18%; Activity (A549): Dose-dependent effect; Activity (HCT-116 [8]): 10.97%; fold change (FC) (HCT-116 [10]): 1.3; Activity (HCT-116 [11]): 45.2%; Activity (HCT-116 [12]): 51.9%; fold change (FC) [13]: 2.24; Activity (HCT-116 [14]): Active; Activity (HT-29): Dose-dependent effect; fold change (FC) [17]: 100; Activity (HCT-116 [4]): Dose-dependent effect; fold change (FC) [18]: 12.2; Activity (NCI-H1299): Dose-dependent effect; Activity (CHO [19]): Active; fold change (FC) [20]: 100; fold change (FC) [21]: 27.6; fold change (FC) [22]: 100; fold change (FC) (HCT-116 [23]): 27.7
3 | O[C@@H]1[C@@H](O)[C@H](Oc2ccccc2)OC[C@H]1O |  |  |  |  |  |  |  | Active | <=99 | inactive | 10.5 | Active | fold change (FC) [24]: 100; fold change (FC) [25]: 100; fold change (FC) [26]: 11; Activity (CHO [27]): Active; fold change (FC) [28]: 100; Activity (CHO [29]): Active
4 | CC(=O)OC[C@H]1O[C@@H](n2[se]c3ccccc3c2=O)[C@H](OC(C)=O)[C@@H](OC(C)=O)[C@@H]1OC(C)=O | Active | 4.69 | Active | Active | 4.92 | 4.74 | 4.72 |  |  |  |  |  | 
5 | O=c1c2ccccc2[se]n1-c1ccccc1 [EBSELEN] | Active | 4.77 |  |  | 4.30 | 4.30 | 4.56 |  |  |  |  |  | Activity (HCT-116 [30]): Active; Activity (HCT-116 [31]): Active
6 | CC(=O)OC[C@H]1O[C@@H](n2[se]c3ccccc3c2=O)[C@H](OC(C)=O)[C@@H](OC(C)=O)[C@H]1OC(C)=O | Active | 4.60 | Active | Active | 4.71 | 4.75 | 4.67 |  |  |  |  |  | 
